Measurements reported in ChEMBL document CHEMBL4680121, “Development of (4-methoxyphenyl)-1H-tetrazol-5-amine regioisomers as a new class of selective antitubercular agents” (Eur J Med Chem, 2020).

Columns and labels:
Type in all cases: functional
[1] = system: Mycobacterium tuberculosis; assay: Antitubercular activity against PAS/INH/EMB/RMP-resistant Mycobacterium tuberculosis Spec.210 assessed as inhibition of microbial growth by classical test tube method
Procedure, shortened: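 Classical test-tube serial dilution in Youmans' modified Proskauer–Beck liquid medium with 10% bovine serum. Inoculum came from 14-day-old cultures. Compounds were given as DMSO solutions (stock 10 mg/ml), diluted geometrically in medium to 3.1–100 µg/ml, and incubated at 37 °C. MIC is the minimum concentration inhibiting growth relative to a no-compound control.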

[2] = system: Mycobacterium tuberculosis; assay: Antitubercular activity against INH-resistant Mycobacterium tuberculosis Spec.800 harboring InhA promoter mutation assessed as inhibition of microbial growth incubated for 1 week by MABA method; details: time 1 weeks
Procedure, shortened: (§1)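 Microplate Alamar Blue assay in Middlebrook 7H9 broth with 10% OADC. Inoculum from fresh LJ culture was adjusted to McFarland 1 and diluted 1:20. DMSO stocks were two-fold serially diluted to final 0.125–512 µg/ml, with growth and sterile controls. Plates ran 1 week at 37 °C, then Alamar blue was added for 24 h. MIC is the lowest concentration preventing the blue-to-pink change.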

[3] = system: Mycobacterium tuberculosis; assay: Antitubercular activity against PAS/INH/EMB/RMP-resistant Mycobacterium tuberculosis Spec.210 assessed as inhibition of microbial growth incubated for 1 week by MABA method; details: Mycobacterium tuberculosis, 210, 168 h; time 1 weeks; procedure, shortened: as §1
[4] = system: Mycobacterium tuberculosis; assay: Potency index, Ratio of rifampicin MIC to test compound MIC for antitubercular activity against PAS/INH/EMB/RMP-resistant Mycobacterium tuberculosis Spec.210 assessed as inhibition of microbial growth incubated for 1 week by MABA method; details: time 1 weeks
[5] = system: Mycobacterium tuberculosis; assay: Potency index, Ratio of ethambutol MIC to test compound MIC for antitubercular activity against PAS/INH/EMB/RMP-resistant Mycobacterium tuberculosis Spec.210 assessed as inhibition of microbial growth incubated for 1 week by MABA method; details: time 1 weeks
[6] = system: Mycobacterium tuberculosis; assay: Potency index, Ratio of isoniazid MIC to test compound MIC for antitubercular activity against PAS/INH/EMB/RMP-resistant Mycobacterium tuberculosis Spec.210 assessed as inhibition of microbial growth incubated for 1 week by MABA method; details: time 1 weeks
[7] = system: Mycobacterium tuberculosis; assay: Potency index, Ratio of streptomycin MIC to test compound MIC for antitubercular activity against PAS/INH/EMB/RMP-resistant Mycobacterium tuberculosis Spec.210 assessed as inhibition of microbial growth incubated for 1 week by MABA method; details: time 1 weeks

Structure (SMILES) | MIC [1] | MIC [2] | MIC [3] | Ratio [4] | Ratio [5] | Ratio [6] | Ratio [7]
COc1ccc(NC(=S)Nc2cccc(Cl)c2)cc1 | 100 µg/mL |  |  |  |  |  | 
COc1ccc(Nc2nnnn2-c2ccc(Br)cc2)cc1 |  | 256 µg/mL | 16 µg/mL |  |  |  | 
COc1ccc(Nc2nnnn2-c2ccccc2F)cc1 |  |  | 16 µg/mL |  |  |  | 
COc1ccc(-n2nnnc2Nc2ccccc2F)cc1 |  |  | 16 µg/mL |  |  |  | 
COc1ccc(NC(=S)Nc2ccccc2Br)cc1 | 50 µg/mL |  |  |  |  |  | 
COc1ccc(Nc2nnnn2-c2cccc(Cl)c2)cc1 |  | 128 µg/mL | 8 µg/mL | 2 | 2 | 2 | 2
COc1ccc(NC(=S)Nc2ccccc2F)cc1 | 100 µg/mL |  |  |  |  |  | 
COc1ccc(Nc2nnnn2-c2cccc(F)c2)cc1 |  | 256 µg/mL | 16 µg/mL |  |  |  | 
COc1ccc(NC(=S)Nc2cccc(Br)c2)cc1 | 50 µg/mL |  |  |  |  |  | 
CN[C@@H]1[C@H](O[C@H]2[C@H](O[C@H]3[C@H](O)[C@@H](O)[C@H](N=C(N)N)[C@@H](O)[C@@H]3N=C(N)N)O[C@@H](C)[C@]2(O)C=O)O[C@@H](CO)[C@H](O)[C@H]1O [STREPTOMYCIN] | 25 µg/mL | 1 µg/mL | 16 µg/mL |  |  |  | 
COc1ccc(NC(=S)Nc2ccc(Cl)cc2)cc1 | 50 µg/mL |  |  |  |  |  | 
COc1ccc(-n2nnnc2Nc2ccccc2Br)cc1 |  | 512 µg/mL | 64 µg/mL |  |  |  | 
COc1ccc(NC(=S)Nc2cccc(F)c2)cc1 | 100 µg/mL |  |  |  |  |  | 
COc1ccc(NC(=S)Nc2ccccc2Cl)cc1 | 50 µg/mL |  |  |  |  |  | 
CC[C@@H](CO)NCCN[C@@H](CC)CO [ETHAMBUTOL] | 50 µg/mL | 2 µg/mL | 32 µg/mL |  |  |  | 
COc1ccc(-n2nnnc2Nc2cccc(Cl)c2)cc1 |  | 256 µg/mL | 32 µg/mL |  |  |  | 
COc1ccc(NC(=S)Nc2ccc(Br)cc2)cc1 | > 100 µg/mL |  |  |  |  |  | 
NNC(=O)c1ccncc1 [ISONIAZID] | 12.5 µg/mL | 2 µg/mL | 16 µg/mL |  |  |  | 
COc1ccc(Nc2nnnn2-c2ccc(F)cc2)cc1 |  | 128 µg/mL | 8 µg/mL | 2 | 2 | 2 | 2
COc1ccc(-n2nnnc2Nc2ccc(F)cc2)cc1 |  | 512 µg/mL | 32 µg/mL |  |  |  | 
COc1ccc(-n2nnnc2Nc2ccc(Cl)cc2)cc1 |  | 256 µg/mL | 16 µg/mL |  |  |  | 
COc1ccc(Nc2nnnn2-c2ccccc2Br)cc1 |  | 256 µg/mL | 16 µg/mL |  |  |  | 
COc1ccc(Nc2nnnn2-c2ccc(Cl)cc2)cc1 |  | 128 µg/mL | 8 µg/mL | 2 | 2 | 2 | 2
COc1ccc(-n2nnnc2Nc2ccccc2Cl)cc1 |  | 256 µg/mL | 8 µg/mL | 2 | 2 | 2 | 2
COc1ccc(NC(S)=Nc2ccc(F)cc2)cc1 | 100 µg/mL |  |  |  |  |  | 
COc1ccc(Nc2nnnn2-c2ccccc2Cl)cc1 |  | 128 µg/mL | 8 µg/mL | 2 | 2 | 2 | 2
CO[C@H]1/C=C/O[C@@]2(C)Oc3c(C)c(O)c4c(O)c(c(/C=N/N5CCN(C)CC5)c(O)c4c3C2=O)NC(=O)/C(C)=C\C=C\[C@H](C)[C@H](O)[C@@H](C)[C@@H](O)[C@@H](C)[C@H](OC(C)=O)[C@@H]1C [RIFAMPIN] | 50 µg/mL | 1 µg/mL | 32 µg/mL |  |  |  | 
COc1ccc(Nc2nnnn2-c2cccc(Br)c2)cc1 |  | 256 µg/mL | 16 µg/mL |  |  |  | 
COc1ccc(-n2nnnc2Nc2cccc(F)c2)cc1 |  | 256 µg/mL | 8 µg/mL | 2 | 2 | 2 | 2
